Reference: ChEMBL document CHEMBL4130632, “Targeting Myeloid Differentiation Using Potent 2-Hydroxypyrazolo[1,5- a]pyridine Scaffold-Based Human Dihydroorotate Dehydrogenase Inhibitors” (J Med Chem, 2018)

What was measured:
U-937 = assay: Induction of myeloid differentiation in human U937 cells assessed as increase in CD11b expression level at 0.1 to 1 uM up to 4 days by propidium iodide staining-based flow cytometry; assay type: functional
Method in brief: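 Cells plated at 1 × 10^4 with inhibitor 0.1–10 μM. Differentiation was followed daily by flow cytometry, to day 4 for U937 and day 5 for THP1. Markers were PE-CD11b for U937 and FITC-CD14 for THP1, stained 45 min at 4 °C in PBS/2% BSA/1 mM EDTA. Propidium iodide excluded dead cells. Uridine-rescue (100 μM) samples were read at day 3.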

PBMC [1] = assay: Immunosuppressive activity against human PBMC assessed as inhibition of PHA-stimulated cell proliferation preincubated for 2 hrs followed by PHA stimulation for 72 hrs by Hoechst 33258 dye-based fluorescence assay; assay type: functional
PBMC [2] = assay: Immunosuppressive activity against human PBMC assessed as inhibition of PHA-stimulated cell proliferation preincubated for 2 hrs followed by PHA stimulation for 72 hrs in presence of exogenous uridine by Hoechst 33258 dye-based fluorescence assay; assay type: functional
Jurkat [3] = assay: Antiproliferative activity against human Jurkat T cells assessed as DNA content after 72 hrs by Hoechst 33258 dye-based fluorescence assay; assay type: functional, cell-based
[4] = Stability of the compound in human serum assessed as compound remaining at 37 degC after 24 hrs by RP-HPLC analysis; assay type: ADME, cell-free; conditions: read-out: Stability
Method in brief: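 Compound from DMSO stock added to human male AB serum (2% cosolvent) and shaken at 37 °C. Samples taken at 0–24 h were deproteinized with 0.1% TFA in acetonitrile, centrifuged and filtered. Analyzed by C18 RP-HPLC (acetonitrile/water 70/30, 0.1% TFA). Value is % unmodified parent at 24 h.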

Jurkat [5] = assay: Antiproliferative activity against human Jurkat T cells assessed as DNA content after 72 hrs in presence of exogenous uridine by Hoechst 33258 dye-based fluorescence assay; assay type: functional, cell-based
THP-1 = assay: Induction of myeloid differentiation in human THP1 cells assessed as increase in CD14 expression level at 0.1 to 1 uM up to 4 days by propidium iodide staining-based flow cytometry
[6] = molecular target: Dihydroorotate dehydrogenase (quinone), mitochondrial (Homo sapiens, UniProt Q02127); assay: Inhibition of recombinant N-terminal GST-tagged human DHODH (31 to 395 residues) expressed in Escherichia coli BL21(DE3) assessed as inhibition of DCIP reduction using dihydroorotate as substrate preincubated for 5 mins followed by substrate addition measured after 5 mins
Dihydroorotate dehydrogenase (quinone), mitochondrial, sequence (Q02127 whole entry, the tested form may be a part): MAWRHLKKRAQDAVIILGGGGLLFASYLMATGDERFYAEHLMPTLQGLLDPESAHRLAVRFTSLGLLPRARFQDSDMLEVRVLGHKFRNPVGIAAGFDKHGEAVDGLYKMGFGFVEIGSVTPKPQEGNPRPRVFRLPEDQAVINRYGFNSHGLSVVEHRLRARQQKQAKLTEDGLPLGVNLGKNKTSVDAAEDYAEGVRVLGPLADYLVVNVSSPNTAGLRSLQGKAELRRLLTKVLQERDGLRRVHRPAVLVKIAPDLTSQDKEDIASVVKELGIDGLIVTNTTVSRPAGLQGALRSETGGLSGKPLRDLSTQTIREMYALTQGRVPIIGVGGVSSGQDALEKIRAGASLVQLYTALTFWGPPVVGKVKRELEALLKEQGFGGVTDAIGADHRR

Jurkat [7] = assay: Cytotoxicity against human Jurkat T cells assessed as compound concentration required to induce =>30% cell death after 72 hrs by CellTox green assay; assay type: cell-based
Method in brief: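 Jurkat T cells (complete X-VIVO 15, 10% FBS, 37 °C, 5% CO2; passages 5–10, mycoplasma-tested), 5 × 10^3/well. Cells exposed to 0.001–100 μM compound or DMSO vehicle for 72 h. Cell death read by CellTox Green. Value is the concentration giving significant (≥30%) cytotoxicity, mean ± SE of three independent experiments.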

In the case of Cc1c(-c2ccc(-c3ccccc3F)cc2)nc2ccc(F)cc2c1C(=O)O [BREQUINAR], the “%max” value (U-937) is reported as 40%, the IC50 (PBMC [1]) is reported as 3.74 µM and the IC50 (PBMC [2]) is reported as 59.6 µM. It also gave an IC50 (Jurkat [3]) of 0.91 µM, a remaining at 24 h [4] of 98% and an IC50 (Jurkat [5]) of 94.2 µM. The “%max” value (THP-1) was 40%.

With Cn1nc(O)c(C(=O)Nc2c(F)c(F)c(-c3ccccc3)c(F)c2F)n1 the IC50 [6] was 0.045 µM.

Compound C/C(O)=C(\C#N)C(=O)Nc1ccc(C(F)(F)F)cc1 [TERIFLUNOMIDE] has an Activity (Jurkat [7]) of 53 µM.

In the case of Cn1c(=O)c(C(=O)Nc2c(F)c(F)c(-c3ccccc3)c(F)c2F)c2ccccn21, the IC50 [6] is reported as greater than 5 µM.
